Results reported in ChEMBL document CHEMBL3758101, “Synthesis and biological evaluation of fluorinated 1,5-diarylpyrrole-3-alkoxyethyl ether derivatives as selective COX-2 inhibitors endowed with anti-inflammatory activity” (Eur J Med Chem, 2016).
pIC50: −log10 of the molar value.

Columns and labels:
[1] = system: Mus musculus; experiment: Antinociceptive activity in CD1 albino mouse model of acetic acid-induced visceral pain assessed as number of writhes at 3 mg/kg, po pretreated for 30 mins before acetic acid challenge measured after 5 mins (reference value: 30.5 +/- 1.7); type: functional
[2] = system: Mus musculus; experiment: Antinociceptive activity in CD1 albino mouse model of acetic acid-induced visceral pain assessed as number of writhes at 10 mg/kg, po pretreated for 60 mins before acetic acid challenge measured after 5 mins (reference value: 32.5 +/- 2.4); type: functional
[3] = system: Rattus norvegicus; experiment: Antihyperalgesic effect in Sprague-Dawley rat model of monosodium iodoacetate-induced osteoarthritis assessed as withdrawal threshold at 3 mg/kg, ip administered 14 days post MIA challenge measured after 30 mins by paw pressure test (reference value: 37.8 +/- 3.3 g); type: functional
In short: (§1)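 Male Sprague–Dawley rats (200–250 g). MIA (2 mg/25 µL) was injected into the left tibiotarsal joint on day 0 under 2% isoflurane; controls received 25 µL saline. On day 14 compound or vehicle was given at time 0. Paw pressure threshold (g) was read with an analgesimeter using a blunt conical probe on the dorsal paw at 30, 60, 90 and 120 min. Mean ± s.e.m., 6 rats.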

[4] = system: Rattus norvegicus; experiment: Antihyperalgesic effect in Sprague-Dawley rat model of monosodium iodoacetate-induced osteoarthritis assessed as withdrawal threshold at 20 mg/kg, ip administered 14 days post MIA challenge measured after 30 mins by paw pressure test (reference value: 37.8 +/- 3.3 g); type: functional; in short: as §1
[5] = system: Rattus norvegicus; experiment: Antihyperalgesic effect in Sprague-Dawley rat model of monosodium iodoacetate-induced osteoarthritis assessed as withdrawal threshold at 10 mg/kg, ip administered 14 days post MIA challenge measured after 60 mins by paw pressure test (reference value: 36.1 +/- 3.5 g); type: functional; in short: as §1
[6] = system: Rattus norvegicus; experiment: Antihyperalgesic effect in Sprague-Dawley rat model of monosodium iodoacetate-induced osteoarthritis assessed as withdrawal threshold at 20 mg/kg, ip administered 14 days post MIA challenge measured after 60 mins by paw pressure test (reference value: 36.1 +/- 3.5 g); type: functional; in short: as §1
[7] = system: Rattus norvegicus; experiment: Antihyperalgesic effect in Sprague-Dawley rat model of monosodium iodoacetate-induced osteoarthritis assessed as withdrawal threshold at 10 mg/kg, ip administered 14 days post MIA challenge measured after 90 mins by paw pressure test (reference value: 37.8 +/- 3.1 g); type: functional; in short: as §1
[8] = system: Rattus norvegicus; experiment: Antihyperalgesic effect in Sprague-Dawley rat model of monosodium iodoacetate-induced osteoarthritis assessed as withdrawal threshold at 3 mg/kg, ip administered 14 days post MIA challenge measured after 120 mins by paw pressure test (reference value: 39.2 +/- 4 g); type: functional; in short: as §1
[9] = system: HaCaT; experiment: Cytotoxicity against human HaCaT cells at 1 to 50 uM after 24 hrs by LDH release assay; type: cell-based
In short: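 HaCaT cells were grown in high-glucose DMEM with 10% FBS to 80% confluency. They were exposed 24 h to compound at 1–50 µM (final DMSO ≤0.1%). LDH release was expressed as a percentage of Triton X-100 lysis (100%); mean of three experiments.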

[10] = target: T1, Prostaglandin G/H synthase 2 (Mus musculus, UniProt Q05769); experiment: Inhibition of COX-2 in mouse J774 cells assessed as reduction in LPS-induced PGE2 level incubated for 24 hrs by radio immunoassay; type: cell-based
T1 sequence (Q05769 whole entry): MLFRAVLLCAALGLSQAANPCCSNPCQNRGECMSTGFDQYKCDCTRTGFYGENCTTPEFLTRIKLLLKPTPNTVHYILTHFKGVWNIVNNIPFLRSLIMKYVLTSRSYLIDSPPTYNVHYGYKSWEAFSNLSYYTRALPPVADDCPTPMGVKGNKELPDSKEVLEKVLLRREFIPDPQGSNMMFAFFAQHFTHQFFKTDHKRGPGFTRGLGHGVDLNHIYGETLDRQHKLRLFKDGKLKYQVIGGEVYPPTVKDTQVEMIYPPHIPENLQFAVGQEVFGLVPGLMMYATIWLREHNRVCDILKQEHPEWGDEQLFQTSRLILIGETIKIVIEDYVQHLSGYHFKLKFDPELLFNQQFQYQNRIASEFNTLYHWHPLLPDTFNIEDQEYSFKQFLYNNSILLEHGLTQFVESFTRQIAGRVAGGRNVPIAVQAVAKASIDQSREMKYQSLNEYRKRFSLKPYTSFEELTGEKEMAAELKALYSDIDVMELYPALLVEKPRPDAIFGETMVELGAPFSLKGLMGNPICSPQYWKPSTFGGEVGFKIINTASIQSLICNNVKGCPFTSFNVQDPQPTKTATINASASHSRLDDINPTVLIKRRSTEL
In short: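 Murine J774 macrophages were stimulated for 24 h with E. coli LPS (10 µg/mL) to induce COX-2, with or without compound (0.001–10 µM). Supernatant PGE2 was measured by RIA as % inhibition of production versus control; triplicate wells, mean of three experiments, IC50 from a sigmoidal variable-slope fit.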

[11] = species on record: Mus musculus; experiment: Selectivity ratio of IC50 for mouse COX-1 to IC50 for mouse COX-2
In short: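 In J774 cells, the ratio was taken as COX-1 IC50 over COX-2 IC50. COX-1 activity: 15 min compound pretreatment, then 30 min with 15 µM arachidonic acid. COX-2 activity: 24 h LPS (10 µg/mL) induction with compound. PGE2 was measured by RIA in both; IC50 values came from sigmoidal fits of three experiments.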

[12] = system: Rattus norvegicus; experiment: Antiinflammatory activity in Sprague-Dawley rat model of carrageenan-induced […] at 10 mg/kg, po administered 2 hrs post carrageenan challenge measured after 60 mins by […] (reference value: 35.4 +/- 3.6 ml); type: functional
[13] = system: Rattus norvegicus; experiment: Antiinflammatory activity in Sprague-Dawley rat model of carrageenan-induced paw edema assessed as volume of paw edema at 10 mg/kg, po administered 2 hrs post carrageenan challenge measured after 60 mins by plethysmometry (reference value: 2.73 +/- 0.07 ml); type: functional
[14] = system: Rattus norvegicus; experiment: Antiinflammatory activity in Sprague-Dawley rat model of carrageenan-induced paw edema assessed as paw volume at 20 mg/kg, po administered 2 hrs post carrageenan challenge measured after 30 mins by plethysmometry (reference value: 34.1 +/- 2.3 ml); type: functional
[15] = system: Rattus norvegicus; experiment: Antihyperalgesic activity in Sprague-Dawley rat model of carrageenan-induced inflammatory pain assessed as paw pressure threshold at 3 mg/kg, po administered 2 hrs post carrageenan challenge measured after 60 mins by paw pressure test (reference value: 35.4 +/- 3.6 g)
[16] = system: Rattus norvegicus; experiment: Antihyperalgesic activity in Sprague-Dawley rat model of carrageenan-induced inflammatory pain assessed as paw pressure threshold at 20 mg/kg, po administered 2 hrs post carrageenan challenge measured after 60 mins by paw pressure test (reference value: 35.4 +/- 3.6 g)
[17] = system: Rattus norvegicus; experiment: Antihyperalgesic activity in Sprague-Dawley rat model of carrageenan-induced inflammatory pain assessed as paw pressure threshold at 20 mg/kg, po administered 2 hrs post carrageenan challenge measured after 120 mins by paw pressure test (reference value: 34.5 +/- 4.4 g)

With `Cc1c(CCOCCCF)cc(-c2ccc(S(C)(=O)=O)cc2)n1-c1ccc(F)cc1` the Activity [1] was 21.8, the Activity [2] was 17.7 and the Activity [3] was 47.9 g. For the same molecule, the Activity [4] was 51.3 g, the Activity [5] was 51.8 g and the Activity [6] was 54.5 g. The Activity [7] was 44.3 g, the Activity [8] was 39 g and the Activity [9] was “Non-toxic”. For the same molecule, the pIC50 [10] was 8.15, the Ratio IC50 [11] was over 14300 and the Activity [12] was 53.5 g. The Activity [13] was 2.15 mL, the Activity [14] was 53.9 g and the Activity [15] was 49.2 g. For the same molecule, the Activity [16] was 56.3 g and the Activity [17] was 35.5 g.
